Columns and labels:
[1] = test system: Respiratory syncytial virus; experiment: Antiviral activity against GFP-fused wild-type RSV subgroup A Long infected in human HEp-2 cells measured 24 to 72 hrs post infection by fluorescence assay; type: functional, cell-based
Procedure, shortened: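 HEp-2 cells plated, then after 24 h infected with RSV-mGFP using 3-fold serially diluted inocula starting from 3 × 10^4 pfu/well. Compounds came from a 100 mM DMSO stock, diluted as indicated. RFU read at 479/517 nm at 24, 48 and 72 h post-infection, with non-infected cells as background. Mean ± SD of at least three experiments.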

[2] = Cytotoxicity against human HEp-2 cells assessed as reduction in cell viability measured after 48 hrs by MTS assay; type: cell-based
Procedure, shortened: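 HEp-2 cells plated; after 24 h, compound added and cells incubated 48 h. MTS (2 mg/ml) then added for 3 h at 37 °C in 5% CO2 and absorbance read at 490 nm. Untreated control set as 100%.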

[3] = test system: Influenza A virus; experiment: Antiviral activity against Influenza A virus A/WSN/33(H1N1) infected in human HEK293T cells measured after 24 hrs by Gaussia luciferase reporter gene method; type: functional, organism-based; details: A/WSN/1933(H1N1); for EC50: HEK-293T
Procedure, shortened: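 HEK293T cells carrying a Gaussia luciferase reporter that is activated by IAV, infected with A/WSN/33 (H1N1) for 1 h at room temperature, then cultured 24 h at 37 °C with serially diluted compound. Supernatant Gluc read with coelenterazine-h (16.7 μM in PBS) as 0.5-s photon counts. Normalized to control set as 100%; ribavirin positive control; three experiments.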

[4] = Cytotoxicity against HEK293T cells assessed as reduction in cell viability measured after 48 hrs by CCK8 assay; type: cell-based, HEK-293T; details: human
Procedure, shortened: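 293T cells treated for 48 h with six compound concentrations from 12.5 to 200 μM, with DMSO-only cells as control. CCK-8 then added for 1 h at 37 °C and OD read at 450 nm. Mean ± SD of three experiments.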

[5] = Safety index, ratio of CC50 for HEK293T cells to EC50 for antiviral activity against Influenza A virus A/WSN/33(H1N1) infected in human HEK293T cells; type: toxicity, cell-based; details: read-out: Ratio CC50/EC50
[6] = Safety index, ratio of CC50 for human HEp-2 cells to EC50 for GFP-fused wild-type RSV subgroup A long infected in human HEp-2 cells; type: toxicity, cell-based; details: read-out: Ratio CC50/EC50
[7] = test system: Influenza A virus; experiment: Antiviral activity against Influenza A virus A/WSN/33(H1N1) infected in MDCK cells measured after 24 hrs by Gaussia luciferase reporter gene method; type: functional, organism-based; details: A/WSN/1933(H1N1)
Procedure, shortened: (§1)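 MDCK cells infected with IAV A/WSN/33 (H1N1) or H3N2 for 1 h at room temperature, then cultured in fresh DMEM with serially diluted compound for 24 h at 37 °C. Gluc activity in the medium read with coelenterazine-h (16.7 μM in PBS). Normalized to control set as 100%; ribavirin positive control; mean ± SD of three experiments.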

[8] = Antiviral activity against H3N2 infected in MDCK cells measured after 24 hrs by Gaussia luciferase reporter gene method; type: functional, cell-based, H3N2 subtype; details: Influenza A virus; procedure, shortened: as §1

Structure (SMILES) | EC50 [1] [µM] | CC50 at 48 h [2] [µM] | EC50 [3] [µM] | CC50 at 48 h [4] [µM] | selectivity ratio [5] | Activity [1] | selectivity ratio [6] | Activity [3] | EC50 [7] [µM] | EC50 [8] [µM]
CCOc1ccccc1NC(=O)CSc1c[nH]c2ncccc12 | > 128 | > 1000 | 31.4 | > 100 | > 3.21 |  |  |  |  | 
CCOc1ccccc1NC(=O)CSc1c[nH]c2cccc(Cl)c12 | 2.45 | 7.15 | 0.58 | 25.2 | > 41 | Dose-dependent effect | 2.92 | Dose-dependent effect | 2.67 | 2.33
COc1cccc2c(SCC(=O)Nc3ccc(Cl)c(Cl)c3)c[nH]c12 | 17.3 | 39.5 | 13.8 | > 100 | > 7.21 |  | 2.28 |  |  | 
Cn1cc([S+]([O-])CC(=O)Nc2ccc(Cl)cc2)c2ccccc21 (centres undefined) | > 128 | 61.9 | 9.93 | > 100 | > 10 |  |  |  |  | 
Cn1cc(S(=O)(=O)CC(=O)Nc2cccc(Cl)c2Cl)c2ccccc21 | 19.9 | 275 | 36.3 | > 100 | > 2.75 |  | 13.8 |  |  | 
Cn1cc(SCC(=O)Nc2cccc(Cl)c2)c2ccccc21 | 23.9 | 18.9 | 9.98 | > 100 | > 10 |  | 0.79 |  |  | 
COc1ccc2c(SCC(=O)Nc3ccc(Cl)c(Cl)c3)c[nH]c2c1 | 5.79 | 42.7 | 15.8 | 78.4 | 5 | Dose-dependent effect | 7.16 |  |  | 
Cn1cc(S(=O)(=O)CC(=O)Nc2ccc(Cl)cc2Cl)c2ccccc21 | > 128 | > 1000 | 33.7 | > 100 | > 2.97 |  |  |  |  | 
Cn1cc([S+]([O-])CC(=O)Nc2cccc(Cl)c2)c2ccccc21 (centres undefined) | > 128 | > 1000 | 39.3 | > 100 | > 2.55 |  |  |  |  | 
O=C(CSc1c[nH]c2cccc(Cl)c12)Nc1ccc(Cl)c(Cl)c1 | 25.3 | 27.7 | 5.72 | 34.7 | 5.95 |  | 1.09 |  |  | 
CCOc1ccccc1NC(=O)CSc1c[nH]c2ccc(Cl)cc12 | 18.1 | 204 | 4.19 | 37.6 | 8.97 |  | 11.3 |  |  | 
CCOc1ccccc1NC(=O)CSc1c[nH]c2c(OC)cccc12 | 0.43 | 0.61 | 12.2 | > 100 | > 8.24 | Dose-dependent effect | 1.42 |  |  | 
Cn1cc(SCC(=O)Nc2cccc(Cl)c2Cl)c2ccccc21 | > 128 | > 1000 | 14 | > 100 | > 7.26 |  |  |  |  | 
Cn1cc(SCC(=O)Nc2ccccc2Cl)c2ccccc21 | > 128 | > 1000 | 27.9 | > 100 | > 3.59 |  |  |  |  | 
COc1cccc2[nH]cc(SCC(=O)Nc3ccc(Cl)c(Cl)c3)c12 | > 128 | > 256 | 15.1 | > 100 | > 6.61 |  |  |  |  | 
COc1ccc2[nH]cc(SCC(=O)Nc3ccc(Cl)c(Cl)c3)c2c1 | 16.6 | 46.4 | 15.5 | 61.8 | 4.19 |  | 2.79 |  |  | 
CCOc1ccccc1NC(=O)CSc1c[nH]c2c(Cl)cccc12 | 4.46 | 262 | 1.75 | > 100 | > 57.5 |  | 58.8 |  | 4.33 | 1.83
CCOc1ccccc1NC(=O)CSc1c[nH]c2cccc(OC)c12 | 12.3 | 220 | 11.2 | > 100 | > 8.8 |  | 17.9 |  |  | 
O=C(CSc1c[nH]c2c(Cl)cccc12)Nc1ccc(Cl)c(Cl)c1 | 18.1 | 32.8 | 10.4 | 49.1 | 4.69 |  | 1.81 |  |  | 
O=C(CSc1c[nH]c2cc(Cl)ccc12)Nc1ccc(Cl)c(Cl)c1 | 14 | 27.8 | 7.36 | 67.8 | 9.16 |  | 1.99 |  |  | 
Cn1cc(SCC(=O)Nc2ccc(Cl)cc2)c2ccccc21 | > 128 | 31.4 | 9.82 | > 100 | > 10.2 |  |  |  |  | 
O=C(CSc1c[nH]c2ccc(Cl)cc12)Nc1ccc(Cl)c(Cl)c1 | 9.95 | 35.2 | 7.62 | 42.7 | 5.53 |  | 3.54 |  |  | 
Cn1cc(SCC(=O)Nc2cc(Cl)ccc2Cl)c2ccccc21 | > 128 | 76.9 | 15.8 | > 100 | > 6.38 |  |  |  |  | 
O=C(CSc1c[nH]c2ncccc12)Nc1ccc(Cl)c(Cl)c1 | > 128 | > 256 | 31.6 | > 100 | > 3.1 |  |  |  |  | 
Cn1cc(SCC(=O)Nc2ccc(Cl)cc2Cl)c2ccccc21 | > 128 | > 1000 | 11.9 | > 100 | > 8.38 |  |  |  |  | 
Cn1cc([S+]([O-])CC(=O)Nc2ccccc2Cl)c2ccccc21 (centres undefined) | 12.3 | 97.4 | 29.8 | > 100 | > 3.36 |  | 7.89 |  |  | 
CCOc1ccccc1NC(=O)CSc1c[nH]c2cc(OC)ccc12 | 23.1 | 35.2 | 4.48 | 88.2 | 15.4 |  | 1.53 |  |  | 
Cn1cc(S(=O)(=O)CC(=O)Nc2cc(Cl)ccc2Cl)c2ccccc21 | > 128 | > 1000 | 18 | > 100 | > 6.72 |  |  |  |  | 

Reference: ChEMBL document CHEMBL4715831, “Design and synthesis of 2-((1H-indol-3-yl)thio)-N-phenyl-acetamides as novel dual inhibitors of respiratory syncytial virus and influenza virus A” (Eur J Med Chem, 2020)
